Experiment [1] has as its target T1, Acid ceramidase (Homo sapiens) (UniProt Q13510).
T1 sequence (whole entry): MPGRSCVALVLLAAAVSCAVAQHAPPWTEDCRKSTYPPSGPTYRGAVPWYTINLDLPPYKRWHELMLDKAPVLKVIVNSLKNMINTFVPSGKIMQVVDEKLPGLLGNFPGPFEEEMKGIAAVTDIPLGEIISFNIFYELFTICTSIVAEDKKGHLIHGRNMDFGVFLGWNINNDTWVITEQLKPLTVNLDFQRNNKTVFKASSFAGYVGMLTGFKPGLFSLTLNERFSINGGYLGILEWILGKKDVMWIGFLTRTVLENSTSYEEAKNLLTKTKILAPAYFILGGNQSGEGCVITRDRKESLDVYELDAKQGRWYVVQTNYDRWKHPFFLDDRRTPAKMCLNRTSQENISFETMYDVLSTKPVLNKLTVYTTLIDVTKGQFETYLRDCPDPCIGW
The experiment is described as follows: Inhibition of exogenous C6-ceramid-stimulated acid ceramidase in human PBMC assessed as ratio of C16-ceramide/lipid phosphate level at 10 uM preincubated for 30 mins followed by C6-ceramid stimulation measured after 4 hrs by HPLC method (reference value: 2.19). The experiment is classed as cell-based. In a few lines:
(§1)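 Human macrophages from primary culture were preincubated 30 min with 10 µM compound. They were then stimulated 4 h with mmLDL (54 µg/mL), TNFalpha (3 ng/mL) or exogenous C6-ceramide (10 µM), or left unstimulated. Individual ceramide species (C16 and C24:1) were quantified in the cell lipid extracts.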

Experiment [2] has as its system MONO-MAC-6. The experiment is described as follows: Downregulation of IL-6 mRNA expression level in LPS-stimulated human MONO-MAC-6 cells at 5 uM preincubated for 30 mins followed by LPS stimulation measured after 1 hr by qRT-PCR method (reference value: 1). The experiment is classed as functional.
Experiment [3] relates to MONO-MAC-6. The experiment is described as follows: Downregulation of PTGS2 mRNA expression level in human MONO-MAC-6 cells at 5 uM incubated for 30 mins measured after 1 hr by oligonucleotide array hybridization assay relative to control. In kind it is functional. In a few lines:
(§2)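 Total RNA was isolated, transcribed and labeled with DY-647 dye, then co-hybridized with DY-548-labeled cDNA from untreated cells on an inflammation oligonucleotide chip (780 gene probes). Differential expression >1.5 was taken as significant.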

Experiment [4] relates to MONO-MAC-6. The experiment is described as follows: Upregulation of CCL4 mRNA expression level in LPS-stimulated human MONO-MAC-6 cells at 5 uM preincubated for 30 mins followed by LPS stimulation measured after 2 hrs by oligonucleotide array hybridization assay (reference value: 5.78). In kind it is functional.
The subject of experiment [5] is MONO-MAC-6. The experiment in a line: Downregulation of CXCL2 mRNA expression level in human MONO-MAC-6 cells at 5 uM incubated for 30 mins measured after 6 hrs by qRT-PCR method relative to control. The experiment is classed as functional. (In general: Real-time PCR tracks product formation cycle by cycle.)
Experiment [6] relates to MONO-MAC-6. The experiment is described as follows: Upregulation of TNFalpha mRNA expression level in LPS-stimulated human MONO-MAC-6 cells at 5 uM preincubated for 30 mins followed by LPS stimulation measured after 1 hr by qRT-PCR method (reference value: 1.08). The experiment is classed as functional.
Experiment [7] deals with MONO-MAC-6. The experiment in a line: Upregulation of CXCL10 mRNA expression level in human MONO-MAC-6 cells at 5 uM incubated for 30 mins measured after 1 hr by oligonucleotide array hybridization assay relative to control. In kind it is functional.
In experiment [8] the test system is MONO-MAC-6. The experiment is described as follows: Upregulation of PTGS2 mRNA expression level in LPS-stimulated human MONO-MAC-6 cells at 5 uM preincubated for 30 mins followed by LPS stimulation measured after 1 hr by oligonucleotide array hybridization assay (reference value: 1.01). The experiment is classed as functional.
For experiment [9], the system named is MONO-MAC-6. The experiment in a line: Upregulation of CXCL10 mRNA expression level in LPS-stimulated human MONO-MAC-6 cells at 5 uM preincubated for 30 mins followed by LPS stimulation measured after 4 hrs by oligonucleotide array hybridization assay (reference value: 3.07). In kind it is functional.
The test system of experiment [10] is MONO-MAC-6. The experiment is described as follows: Downregulation of CXCL2 mRNA expression level in human MONO-MAC-6 cells at 5 uM incubated for 30 mins measured after 1 hr by oligonucleotide array hybridization assay relative to control. The experiment is classed as functional. In a few lines:
as §2

Experiment [11] deals with MONO-MAC-6. The experiment is described as follows: Upregulation of ICAM1 mRNA expression level in LPS-stimulated human MONO-MAC-6 cells at 5 uM preincubated for 30 mins followed by LPS stimulation measured after 6 hrs by oligonucleotide array hybridization assay (reference value: 2.90). The experiment is classed as functional.
Experiment [12] relates to MONO-MAC-6. The experiment is described as follows: Downregulation of PTGS2 mRNA expression level in human MONO-MAC-6 cells at 5 uM incubated for 30 mins measured after 6 hrs by oligonucleotide array hybridization assay relative to control. The experiment is classed as functional. In a few lines:
as §2

Experiment [13] relates to MONO-MAC-6. The experiment is described as follows: Upregulation of PTGS2 mRNA expression level in LPS-stimulated human MONO-MAC-6 cells at 5 uM preincubated for 30 mins followed by LPS stimulation measured after 4 hrs by oligonucleotide array hybridization assay (reference value: 5.29). The experiment is classed as functional.
Experiment [14] deals with MONO-MAC-6. The experiment in a line: Upregulation of CXCL2 mRNA expression level in LPS-stimulated human MONO-MAC-6 cells at 5 uM preincubated for 30 mins followed by LPS stimulation measured after 4 hrs by qRT-PCR method (reference value: 16.41). The experiment is classed as functional.
Experiment [15] relates to MONO-MAC-6. The experiment in a line: Upregulation of CCL4 mRNA expression level in LPS-stimulated human MONO-MAC-6 cells at 5 uM preincubated for 30 mins followed by LPS stimulation measured after 4 hrs by oligonucleotide array hybridization assay (reference value: 18.52). In kind it is functional.
Experiment [16] deals with MONO-MAC-6. The experiment is described as follows: Upregulation of ICAM1 mRNA expression level in LPS-stimulated human MONO-MAC-6 cells at 5 uM preincubated for 30 mins followed by LPS stimulation measured after 1 hr by oligonucleotide array hybridization assay (reference value: 1.17). In kind it is functional.
Experiment [17] deals with MONO-MAC-6. The experiment in a line: Upregulation of CXCL2 mRNA expression level in human MONO-MAC-6 cells at 5 uM incubated for 30 mins measured after 2 hrs by oligonucleotide array hybridization assay relative to control. In kind it is functional.
In experiment [18] the test system is MONO-MAC-6. The experiment is described as follows: Downregulation of CXCL2 mRNA expression level in LPS-stimulated human MONO-MAC-6 cells at 5 uM preincubated for 30 mins followed by LPS stimulation measured after 6 hrs by qRT-PCR method (reference value: 5.22). In kind it is functional.
Experiment [19] relates to MONO-MAC-6. The experiment in a line: Downregulation of TNFalpha mRNA expression level in human MONO-MAC-6 cells at 5 uM incubated for 30 mins measured after 4 hrs by qRT-PCR method relative to control. The experiment is classed as functional.
Experiment [20] has as its target T1, Acid ceramidase (Homo sapiens). The experiment in a line: Inhibition of mmLDL-stimulated acid ceramidase in human PBMC assessed as ratio of C16-ceramide/lipid phosphate level at 10 uM preincubated for 30 mins followed by mmLDL stimulation measured after 4 hrs by HPLC method (reference value: 0.49). In kind it is cell-based. Put shortly: as §1

In the case of `COc1ccc(CCN(C)CCCn2c3ccccc3c3ccccc32)cc1`, the Ratio in experiment [1] turned out to be 0.47; in [20], 0.24. In addition, the “fold change (FC)” value in experiment [2] was 1.17; in experiment [3], 1.1; in experiment [4], 3.09; in experiment [5] it was 4.71; in experiment [6], 1.23; in experiment [7], 1.11. Moreover, the “fold change (FC)” value in [8] is given as 1.1; in [9] it was 1.01; in experiment [10], 1.12; in experiment [11], 1.15; in experiment [12], 2.23; in experiment [13] it was 4.07. Besides, the “fold change (FC)” value in [14] worked out at 8.28; in experiment [15] it was 8.04; in experiment [16], 1.11; in experiment [17] it was 1.11; in [18] it was 1.01; in experiment [19], 2.86.
